# Assay results of several laboratories.
# Protocols differ between the studies behind these lines.
# Target: Homeodomain-interacting protein kinase 4 (HIPK4, Homo sapiens, UniProt Q8NE63)
# Sequence (Q8NE63 1-616, as in one of the studies): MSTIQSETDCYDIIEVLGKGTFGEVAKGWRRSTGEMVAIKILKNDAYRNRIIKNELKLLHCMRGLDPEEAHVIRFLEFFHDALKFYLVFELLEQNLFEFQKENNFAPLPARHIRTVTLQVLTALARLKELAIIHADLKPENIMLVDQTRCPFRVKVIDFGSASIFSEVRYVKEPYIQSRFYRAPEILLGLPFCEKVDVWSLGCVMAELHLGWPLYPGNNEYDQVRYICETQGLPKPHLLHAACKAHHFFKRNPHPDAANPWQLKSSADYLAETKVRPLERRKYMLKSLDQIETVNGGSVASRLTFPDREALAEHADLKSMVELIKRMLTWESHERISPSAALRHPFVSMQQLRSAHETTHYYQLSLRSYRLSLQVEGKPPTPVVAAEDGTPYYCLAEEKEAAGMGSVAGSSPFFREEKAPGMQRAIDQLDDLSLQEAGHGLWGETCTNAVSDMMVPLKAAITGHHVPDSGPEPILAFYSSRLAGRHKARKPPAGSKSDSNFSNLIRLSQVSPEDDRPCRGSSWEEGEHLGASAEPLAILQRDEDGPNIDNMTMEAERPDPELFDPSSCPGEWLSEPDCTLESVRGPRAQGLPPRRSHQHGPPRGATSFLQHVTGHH
SMILES,assay,conditions,measurement,value
Cn1cc(-c2cc(F)cc(N3CCn4c(cc5c4CCCC5)C3=O)c2CO)cc(Nc2ccc(N3CCN(C4COC4)CC3)cn2)c1=O,"enzyme activity, inhibitor",0.1 µM,inhibition,11%
Cn1cncc1[C@](O)(COc1ccc(C#N)cc1-c1ccc(OC(F)(F)F)cc1)c1ccc(C#N)cc1,"cell-free assay, competition with immobilised ligand",1 µM,remaining binding,86%
COc1ncccc1-c1cnn2ccc(N3CCN(C(=O)OC(C)C)CC3)nc12,"binding, competition with immobilised ligand",1 µM,remaining binding,99%
O=c1[nH]c2ccccc2n1C1CCN(Cc2ccc(-c3[nH]c4cc5ncnc5cc4nc3-c3ccccc3)cc2)CC1,cell-free assay,0.5 µM,remaining signal,99.3%
Cc1nn(C)cc1-c1nc2c(N3CCN(Cc4ccc(Cl)cc4)CC3)c(Cl)cnc2[nH]1,"binding, competition with immobilised ligand",1 µM,remaining binding,85%
CC(C)(C)c1cc(C=C(C#N)C#N)cc(Br)c1O,"enzyme activity, inhibitor",0.5 µM,remaining activity,103%
Nc1ncc(-c2nc(N3CCOCC3)nc(N3CCOCC3)n2)c(C(F)F)n1,"binding, competition with immobilised ligand",10 µM,remaining binding,100%
Cn1cc(-c2cccc(N3CCc4c(sc5c4CC(C)(C)C5)C3=O)c2CO)cc(Nc2ccncn2)c1=O,"enzyme activity, inhibitor",1 µM,inhibition,11%
